According to ChEMBL document CHEMBL4732237, “Discovery of 4-alkoxy-2-aryl-6,7-dimethoxyquinolines as a new class of topoisomerase I inhibitors endowed with potent in vitro anticancer activity” (2021):

test system: SK-OV-3; assay: Growth inhibition of human SK-OV-3 cells incubated for 48 hrs by sulforhodamine B assay; format: functional
Procedure, shortened: (§1)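 NCI five-dose screen (0.01–100 µM; five concentrations plus control). Cells grown in RPMI 1640/5% FBS/2 mM L-glutamine and preincubated 24 h, with time-zero plates TCA-fixed. Drug exposure 48 h at 37 °C, followed by SRB protein staining and reading at 515 nm. GI50 is the concentration at [(Ti-Tz)/(C-Tz)]×100 = 50.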

Compound | GI50 [µM]
COc1cc2nc(-c3ccc(Cl)cc3)cc(OCCCN3CCCC3)c2cc1OC | 2.42

test system: 786-0; assay: Growth inhibition of human 786-0 cells incubated for 48 hrs by sulforhodamine B assay; format: functional
Procedure, shortened: (§2)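 NCI five-dose screen covering 0.01–100 µM, prepared as 10-fold or ½-log dilutions from DMSO stock. Cells in RPMI 1640 with 5% FBS were exposed for 48 h at 37 °C after 24 h preincubation. Adherent cells were fixed with TCA (final 10%) and suspension cells were settled before fixing. Stain was SRB, read at 515 nm. GI50 = 50% reduction in net protein increase versus control, with Tz taken at drug addition.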

Compound | GI50 [µM]
COc1cc2nc(-c3ccc(Cl)cc3)cc(OCCCN3CCCC3)c2cc1OC | 2.78

test system: U-251; assay: Growth inhibition of human U-251 cells incubated for 48 hrs by sulforhodamine B assay; format: functional
Procedure, shortened: (§3)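 NCI five-dose assay, with drug stocks in DMSO diluted in medium to five concentrations (10-fold or ½-log series). Cells in RPMI 1640/5% FBS were pre-incubated 24 h, and time-zero plates were TCA-fixed at drug addition. After 48 h at 37 °C, cells were TCA-fixed, SRB-stained and read at 515 nm. GI50 is from [(Ti-Tz)/(C-Tz)]×100 = 50, TGI from Ti = Tz, and LC50 from [(Ti-Tz)/Tz]×100 = -50.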

Compound | GI50 [µM]
COc1cc2nc(-c3ccc(Cl)cc3)cc(OCCCN3CCCC3)c2cc1OC | 1.79

test system: COLO 205; assay: Growth inhibition of human COLO 205 cells incubated for 48 hrs by sulforhodamine B assay; format: functional; procedure, shortened: as §2

Compound | GI50 [µM]
COc1cc2nc(-c3ccc(Cl)cc3)cc(OCCCN3CCCC3)c2cc1OC | 0.459

test system: SNB-19; assay: Growth inhibition of human SNB-19 cells incubated for 48 hrs by sulforhodamine B assay; format: functional; procedure, shortened: as §1

Compound | GI50 [µM]
COc1cc2nc(-c3ccc(Cl)cc3)cc(OCCCN3CCCC3)c2cc1OC | 3.14

test system: BT-549; assay: Growth inhibition of human BT-549 cells incubated for 48 hrs by sulforhodamine B assay; format: functional; procedure, shortened: as §2

Compound | GI50 [µM]
COc1cc2nc(-c3ccc(Cl)cc3)cc(OCCCN3CCCC3)c2cc1OC | 1.77

test system: SN12C; assay: Growth inhibition of human SN12C cells incubated for 48 hrs by sulforhodamine B assay; format: functional; procedure, shortened: as §1

Compound | GI50 [µM]
COc1cc2nc(-c3ccc(Cl)cc3)cc(OCCCN3CCCC3)c2cc1OC | 0.914

test system: SW-620; assay: Growth inhibition of human SW-620 cells incubated for 48 hrs by sulforhodamine B assay; format: functional; procedure, shortened: as §3

Compound | GI50 [µM]
COc1cc2nc(-c3ccc(Cl)cc3)cc(OCCCN3CCCC3)c2cc1OC | 3.12

test system: PC-3; assay: Growth inhibition of human PC-3 cells incubated for 48 hrs by sulforhodamine B assay; format: functional; procedure, shortened: as §1

Compound | GI50 [µM]
COc1cc2nc(-c3ccc(Cl)cc3)cc(OCCCN3CCCC3)c2cc1OC | 1.76

test system: SNB-75; assay: Growth inhibition of human SNB-75 cells incubated for 48 hrs by sulforhodamine B assay; format: functional; procedure, shortened: as §1

Compound | GI50 [µM]
COc1cc2nc(-c3ccc(Cl)cc3)cc(OCCCN3CCCC3)c2cc1OC | 1.73

test system: RXF 393; assay: Growth inhibition of human RXF 393 cells incubated for 48 hrs by sulforhodamine B assay; format: functional; procedure, shortened: as §1

Compound | GI50 [µM]
COc1cc2nc(-c3ccc(Cl)cc3)cc(OCCCN3CCCC3)c2cc1OC | 1.17

test system: Hs-578T; assay: Growth inhibition of human HS-578T cells incubated for 48 hrs by sulforhodamine B assay; format: functional; procedure, shortened: as §2

Compound | GI50 [µM]
COc1cc2nc(-c3ccc(Cl)cc3)cc(OCCCN3CCCC3)c2cc1OC | 1.89

test system: SF-268; assay: Growth inhibition of human SF-268 cells incubated for 48 hrs by sulforhodamine B assay; format: functional; procedure, shortened: as §1

Compound | GI50 [µM]
COc1cc2nc(-c3ccc(Cl)cc3)cc(OCCCN3CCCC3)c2cc1OC | 2.53

test system: HCT-29; assay: Growth inhibition of human […] cells incubated for 48 hrs by sulforhodamine B assay; format: functional; procedure, shortened: as §2

Compound | GI50 [µM]
COc1cc2nc(-c3ccc(Cl)cc3)cc(OCCCN3CCCC3)c2cc1OC | 0.454

test system: ACHN; assay: Growth inhibition of human ACHN cells incubated for 48 hrs by sulforhodamine B assay; format: functional; procedure, shortened: as §2

Compound | GI50 [µM]
COc1cc2nc(-c3ccc(Cl)cc3)cc(OCCCN3CCCC3)c2cc1OC | 1.93

test system: MDA-MB-468; assay: Growth inhibition of human MDA-MB-468 cells incubated for 48 hrs by sulforhodamine B assay; format: functional; procedure, shortened: as §2

Compound | GI50 [µM]
COc1cc2nc(-c3ccc(Cl)cc3)cc(OCCCN3CCCC3)c2cc1OC | 1.28

test system: HL-60(TB); assay: Growth inhibition of human HL-60(TB) cells incubated for 48 hrs by sulforhodamine B assay; format: functional
Procedure, shortened: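 NCI-60 five-dose screen. Cells in RPMI 1640 with 5% FBS and 2 mM L-glutamine were plated at 5000–40,000 cells/well and preincubated 24 h at 37 °C, 5% CO2. Drugs in DMSO were given at five serial 10-fold or ½-log dilutions for 48 h. Adherent cells fixed with 10% TCA (final); suspension cells fixed after settling. SRB stained; A515. GI50 from [(Ti-Tz)/(C-Tz)]x100 = 50.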

Compound | GI50 [µM]
COc1cc2nc(-c3ccc(Cl)cc3)cc(OCCCN3CCCC3)c2cc1OC | 2.72

test system: EKVX; assay: Growth inhibition of human EKVX cells incubated for 48 hrs by sulforhodamine B assay; format: functional; procedure, shortened: as §2

Compound | GI50 [µM]
COc1cc2nc(-c3ccc(Cl)cc3)cc(OCCCN3CCCC3)c2cc1OC | 1.21

test system: LOX IMVI; assay: Growth inhibition of human LOX IMVI cells incubated for 48 hrs by sulforhodamine B assay; format: functional; procedure, shortened: as §2

Compound | GI50 [µM] | TGI [µM]
COc1cc2nc(-c3ccc(Cl)cc3)cc(OCCCN3CCCC3)c2cc1OC | 0.191 | 0.446

test system: KM12; assay: Growth inhibition of human KM12 cells incubated for 48 hrs by sulforhodamine B assay; format: functional; procedure, shortened: as §2

Compound | GI50 [µM]
COc1cc2nc(-c3ccc(Cl)cc3)cc(OCCCN3CCCC3)c2cc1OC | 2.46
